One compound from ChEMBL document CHEMBL3526053, “Species-dependent uptake of glycylsarcosine but not oseltamivir in Pichia pastoris expressing the rat, mouse, and human intestinal peptide transporter PEPT1” (Drug Metab Dispos, 2012) can be followed below.

Format in all cases: ADME
In series [1] the target is T1, Solute carrier family 15 member 1 (Homo sapiens, UniProt P46059).
T1 sequence (P46059 whole entry): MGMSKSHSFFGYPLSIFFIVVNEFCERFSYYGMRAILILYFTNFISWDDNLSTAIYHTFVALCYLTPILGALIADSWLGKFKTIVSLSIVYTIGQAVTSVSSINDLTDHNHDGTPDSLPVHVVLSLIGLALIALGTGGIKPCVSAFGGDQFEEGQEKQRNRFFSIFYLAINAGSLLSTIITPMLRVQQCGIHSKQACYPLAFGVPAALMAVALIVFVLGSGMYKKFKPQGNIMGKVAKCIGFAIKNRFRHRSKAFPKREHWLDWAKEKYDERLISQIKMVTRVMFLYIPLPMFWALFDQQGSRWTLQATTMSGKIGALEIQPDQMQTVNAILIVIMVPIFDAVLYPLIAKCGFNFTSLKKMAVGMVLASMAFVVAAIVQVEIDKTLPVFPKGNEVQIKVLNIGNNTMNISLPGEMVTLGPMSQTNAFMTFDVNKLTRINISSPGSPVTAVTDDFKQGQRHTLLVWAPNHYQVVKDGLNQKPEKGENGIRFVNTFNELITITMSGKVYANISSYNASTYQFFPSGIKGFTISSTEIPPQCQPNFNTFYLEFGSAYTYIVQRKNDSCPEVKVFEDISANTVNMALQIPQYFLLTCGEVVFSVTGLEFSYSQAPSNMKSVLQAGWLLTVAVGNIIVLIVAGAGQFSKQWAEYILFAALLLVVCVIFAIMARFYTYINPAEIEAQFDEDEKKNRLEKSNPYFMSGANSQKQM
Kind of series: Drug uptake in Pichia pastoris GS115 expressing human recombinant PEPT1 at 5 uM after 30s by dual-channel liquid scintillation counting analysis in presence of cefadroxil relative to control. The following applies: 0.5 min. In short, it runs like this:
(§1)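 [3H]GlySar 5.0 µM final, 30-s uptake at 24°C in 100 mM potassium phosphate pH 6.5, with or without a potential inhibitor at 10 mM. Cells are methanol-induced transformants. Values are vector-subtracted and expressed as percent of buffer control. Mean ± SE (n=3). ANOVA with Dunnett's test.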

The target of series [2] is T2, Solute carrier family 15 member 1 (Mus musculus, UniProt Q9JIP7).
T2 sequence (Q9JIP7 whole entry): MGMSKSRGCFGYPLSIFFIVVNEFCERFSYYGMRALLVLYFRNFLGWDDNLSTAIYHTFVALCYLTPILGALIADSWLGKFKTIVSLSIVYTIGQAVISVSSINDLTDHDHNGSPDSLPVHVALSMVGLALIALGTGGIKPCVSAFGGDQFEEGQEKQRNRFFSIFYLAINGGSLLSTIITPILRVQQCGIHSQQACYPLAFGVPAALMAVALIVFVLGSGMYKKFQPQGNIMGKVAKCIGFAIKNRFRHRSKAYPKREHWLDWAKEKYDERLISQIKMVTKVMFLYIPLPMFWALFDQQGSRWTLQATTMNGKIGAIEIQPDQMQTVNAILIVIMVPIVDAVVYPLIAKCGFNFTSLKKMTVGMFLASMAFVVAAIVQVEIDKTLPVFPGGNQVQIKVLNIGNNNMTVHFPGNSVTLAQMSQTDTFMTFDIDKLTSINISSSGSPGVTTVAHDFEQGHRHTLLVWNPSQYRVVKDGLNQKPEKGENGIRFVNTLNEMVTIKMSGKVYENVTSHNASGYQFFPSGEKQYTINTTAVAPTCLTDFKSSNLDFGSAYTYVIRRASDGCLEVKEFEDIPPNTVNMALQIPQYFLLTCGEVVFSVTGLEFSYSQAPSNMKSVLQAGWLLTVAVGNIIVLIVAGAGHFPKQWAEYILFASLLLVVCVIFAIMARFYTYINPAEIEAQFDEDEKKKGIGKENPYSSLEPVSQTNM
Put plainly: Drug uptake in Pichia pastoris GS115 expressing mouse recombinant PEPT1 at 5 uM after 30s by dual-channel liquid scintillation counting analysis in presence of valacyclovir relative to control. As to conditions: in vivo, 0.5 min. In short, it runs like this:
as §1

Series [3] deals with T2, Solute carrier family 15 member 1. Kind of series: Drug uptake in Pichia pastoris GS115 expressing mouse recombinant PEPT1 at 5 uM after 30s by dual-channel liquid scintillation counting analysis in presence of cephapirin relative to control. The following applies: 0.5 min. Summed up: as §1
For series [4] the target is unchanged. Put plainly: Drug uptake in Pichia pastoris GS115 expressing mouse recombinant PEPT1 at 5 uM after 30s by dual-channel liquid scintillation counting analysis in presence of cephalothin relative to control. As to conditions: 0.5 min. In short, it runs like this: as §1
For series [5], the target named is T3, Solute carrier family 15 member 1 (Rattus norvegicus, UniProt P51574).
T3 sequence (P51574 whole entry): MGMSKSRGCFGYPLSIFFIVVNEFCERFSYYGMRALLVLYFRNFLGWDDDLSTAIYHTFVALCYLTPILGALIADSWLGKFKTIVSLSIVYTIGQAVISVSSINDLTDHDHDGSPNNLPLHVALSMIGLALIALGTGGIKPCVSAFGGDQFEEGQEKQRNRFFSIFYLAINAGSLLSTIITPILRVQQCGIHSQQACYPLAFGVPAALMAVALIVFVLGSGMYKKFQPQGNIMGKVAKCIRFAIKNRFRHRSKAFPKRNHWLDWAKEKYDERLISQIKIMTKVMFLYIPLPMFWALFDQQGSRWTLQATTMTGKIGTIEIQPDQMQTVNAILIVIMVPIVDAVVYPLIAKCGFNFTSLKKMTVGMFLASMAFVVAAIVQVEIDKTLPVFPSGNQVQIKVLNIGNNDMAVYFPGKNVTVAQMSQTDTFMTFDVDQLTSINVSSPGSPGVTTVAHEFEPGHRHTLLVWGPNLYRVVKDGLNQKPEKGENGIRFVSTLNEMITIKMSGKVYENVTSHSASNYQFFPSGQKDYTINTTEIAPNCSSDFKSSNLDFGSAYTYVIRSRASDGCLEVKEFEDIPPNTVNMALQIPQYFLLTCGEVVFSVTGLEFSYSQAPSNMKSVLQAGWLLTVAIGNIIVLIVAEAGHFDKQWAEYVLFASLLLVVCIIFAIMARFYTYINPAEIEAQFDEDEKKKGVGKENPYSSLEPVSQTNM
Kind of series: Drug uptake in Pichia pastoris GS115 expressing rat recombinant PEPT1 at 5 uM after 30s by dual-channel liquid scintillation counting analysis in presence of TEA relative to control. As to conditions: 0.5 min. In short, it runs like this: as §1

Series [6] deals with T1, Solute carrier family 15 member 1. Kind of series: Drug uptake in Pichia pastoris GS115 expressing human recombinant PEPT1 at 5 uM after 30s by dual-channel liquid scintillation counting analysis in presence of L-histidine relative to control. As to conditions: 0.5 min. Summed up:
as §1

Series [7] has as its target T2, Solute carrier family 15 member 1. Kind of series: Drug uptake in Pichia pastoris GS115 expressing mouse recombinant PEPT1 at 5 uM after 30s by dual-channel liquid scintillation counting analysis in presence of cefazolin relative to control. As to conditions: 0.5 min. In short, it runs like this: as §1

With `[3H]C(C(=O)O)N(C)C(=O)CN` (configuration not stated), the Drug uptake in series [1] came to 6.4%; in series [2], 4.5%; in series [3] it was 83.7%; in series [4], 85%; in series [5] it was 94.8%; in series [6], 122%. Besides, the Drug uptake in series [7] was determined as 87.4%.
